PMC7384665 (Bioorganic & medicinal chemistry, 2020)
Where two headings read alike, the source gives them in different places.

Columns and labels:
Recombinant GGTase I = Recombinant GGTase I (Rattus norvegicus, UniProt P53610+Q04631); assay: GGTase I enzyme assay; format: biochemical
Summary of the method: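 Recombinant GGTase I activity measured by a modified Temple et al. method, with dansyl-peptide substrates (dansyl-GCVLS and dansyl-GCVLL listed for the FTase/GGTase I assays); fluorescence change followed over time on a microplate reader. Test compound run in duplicate at multiple concentrations, three independent experiments; IC50 obtained from concentration-response curves.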

RPMI-8226 myeloma cells [1] = assay: H-Ras immunoblot; format: cell-based; conditions: RPMI-8226 cells, 48 h
Recombinant FTase = Recombinant FTase (Rattus norvegicus, UniProt Q02293+Q04631); assay: FTase enzyme assay; format: biochemical; conditions: for FTase inhibitory activity: concentrations as high as 100 μM, data not shown
RPMI-8226 myeloma cells [2] = assay: Cellular assays: Rap1a immunoblot and intracellular lambda light chain ELISA; format: cell-based
[3] = concentrations as high as 100 μM, data not shown

Sequence of Recombinant GGTase I (P53610 whole entry, one chain of several): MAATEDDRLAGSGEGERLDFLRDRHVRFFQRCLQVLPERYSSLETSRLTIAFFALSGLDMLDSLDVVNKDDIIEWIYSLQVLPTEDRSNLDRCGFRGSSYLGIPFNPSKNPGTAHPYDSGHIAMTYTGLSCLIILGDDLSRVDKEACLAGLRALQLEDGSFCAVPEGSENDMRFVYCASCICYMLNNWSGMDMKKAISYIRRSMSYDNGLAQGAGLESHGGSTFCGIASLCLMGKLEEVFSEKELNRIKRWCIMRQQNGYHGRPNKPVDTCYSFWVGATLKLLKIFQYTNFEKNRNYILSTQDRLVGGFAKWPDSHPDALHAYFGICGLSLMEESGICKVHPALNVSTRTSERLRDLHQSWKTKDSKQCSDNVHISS
Sequence of Recombinant FTase (Q02293 whole entry, one chain of several): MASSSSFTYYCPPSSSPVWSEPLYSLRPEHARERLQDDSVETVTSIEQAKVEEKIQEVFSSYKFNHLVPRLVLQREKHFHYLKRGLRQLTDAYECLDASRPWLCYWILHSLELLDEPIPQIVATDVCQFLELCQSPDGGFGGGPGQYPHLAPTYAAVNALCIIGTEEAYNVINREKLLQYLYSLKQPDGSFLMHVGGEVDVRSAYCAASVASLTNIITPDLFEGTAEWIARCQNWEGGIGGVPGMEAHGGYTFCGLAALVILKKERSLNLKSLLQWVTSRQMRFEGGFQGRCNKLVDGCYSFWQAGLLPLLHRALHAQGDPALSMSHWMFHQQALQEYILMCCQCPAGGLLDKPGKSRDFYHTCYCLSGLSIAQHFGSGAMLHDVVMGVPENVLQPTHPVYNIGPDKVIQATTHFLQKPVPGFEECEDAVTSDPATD

Structure (SMILES)	Effect on H-Ras farnesylation (prenylation) (RPMI-8226 myeloma cells [1])	FTase inhibitory activity (Recombinant FTase)	GGTase I inhibitory activity (Recombinant GGTase I; [3])	other results
CC(C)=CCC/C(C)=C/C(=O)NCCC(P(=O)([O-])[O-])P(=O)([O-])[O-].[Na+].[Na+].[Na+].[Na+] [Compound 2b, Disodium (1-[bis(sodiooxy)phosphoryl]-3-[(2E)-3,7-dimethylocta-2,6-dienamido]propyl)phosphonate]	disrupted H-Ras farnesylation	–	–	GGTase I inhibitory activity (Recombinant GGTase I): no inhibitory activity
CC(C)=CCC/C(C)=C\C(=O)NCCC(P(=O)(O)O)P(=O)(O)O [Compound 2c]	–	–	–	inhibition at 100 µM (Recombinant FTase; read-out: FTase inhibitory activity): < 30%
CC(C)=CCC[C@H](C)CC(=O)NCCC(P(=O)([O-])[O-])P(=O)([O-])[O-].[Na+].[Na+].[Na+].[Na+] [Compound 2d, Disodium (1-[bis(sodiooxy)phosphoryl]-3-[(3S)-3,7-dimethyloct-6-enamido]propyl)phosphonate]	None of these compounds (2g, 2h, 2i, 2e, 2d) disrupted H-Ras farnesylation	no inhibitory activity was observed	no inhibitory activity was observed	–
CC(C)=CCC[C@@H](C)CC(=O)NCCC(P(=O)([O-])[O-])P(=O)([O-])[O-].[Na+].[Na+].[Na+].[Na+] [Compound 2e, Disodium (1-[bis(sodiooxy)phosphoryl]-3-[(3R)-3,7-dimethyloct-6-enamido]propyl)phosphonate]	None of these compounds (2g, 2h, 2i, 2e, 2d) disrupted H-Ras farnesylation	no inhibitory activity was observed	no inhibitory activity was observed	Fold more potent than S-isomer 2d (RPMI-8226 myeloma cells [2]; cellular assays): 10 fold
CC(C)=CCC/C(C)=C\CC(=O)NCCC(P(=O)([O-])[O-])P(=O)([O-])[O-].[Na+].[Na+].[Na+].[Na+] [Compound 2g, Disodium (1-[bis(sodiooxy)phosphoryl]-3-[(3Z)-4,8-dimethylnona-3,7-dienamido]propyl)phosphonate]	None of these compounds (2g, 2h, 2i, 2e, 2d) disrupted H-Ras farnesylation	no inhibitory activity was observed	no inhibitory activity was observed	Fold increase in GGDPS inhibitor activity with respect to 2c (RPMI-8226 myeloma cells [2]; Figure 3B, Rap1a immunoblot): 10 fold
CC(C)=CCC/C(C)=C/CCC(=O)NCCC(P(=O)([O-])[O-])P(=O)([O-])[O-].[Na+].[Na+].[Na+].[Na+] [Compound 2h, Disodium (1-[bis(sodiooxy)phosphoryl]-3-[(4E)-5,9-dimethyldeca-4,8-dienamido]propyl)phosphonate]	None of these compounds (2g, 2h, 2i, 2e, 2d) disrupted H-Ras farnesylation	no inhibitory activity was observed	no inhibitory activity was observed	–
CC(C)=CCC/C(C)=C\CCC(=O)NCCC(P(=O)([O-])[O-])P(=O)([O-])[O-].[Na+].[Na+].[Na+].[Na+] [Compound 2i, Disodium (1-[bis(sodiooxy)phosphoryl]-3-[(4Z)-5,9-dimethyldeca-4,8-dienamido]propyl)phosphonate]	None of these compounds (2g, 2h, 2i, 2e, 2d) disrupted H-Ras farnesylation	no inhibitory activity was observed	no inhibitory activity was observed	Times less potent than triazole 1 (RPMI-8226 myeloma cells [2]; by LEC): approximately 17 times
CC(C)=CCCC(=O)NCCC(P(=O)([O-])[O-])P(=O)([O-])[O-].[Na+].[Na+].[Na+].[Na+] [Compound 2j, Disodium (1-[bis(sodiooxy)phosphoryl]-3-(5-methylhex-4-enamido)propyl)phosphonate]	lack of effect	–	–	–
